Assay results reported in ChEMBL document CHEMBL1817664, “Modulation of cell differentiation, proliferation, and tumor growth by dihydrobenzyloxopyrimidine non-nucleoside reverse transcriptase inhibitors” (2011).
The source made the active and inactive calls. No cut-off for these calls is given here.

Columns and labels:
A-375 [1] = assay: Antiproliferative activity against human A375 cells assessed as cell growth at 25 uM after 96 hrs by trypan blue assay; assay type: functional; conditions: A-375, 96 h, read-out: Activity
In short: (§1)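 A375 melanoma cells grown in DMEM with 10% FCS at 37 °C, 5% CO2; compounds added in DMSO after 56 h (DMSO 0.005% final for controls). Medium with drug renewed every 48 h. After 96 h, cells harvested and Coulter-counted, with trypan blue exclusion for viability. Counts given as % of DMSO controls; data pooled from three experiments.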

A-375 [2] = assay: Induction of human A375 cell differentiation assessed as microtubule reorganization at 20 uM after 96 hrs by immunofluorescence analysis; assay type: functional, cell-based
In short: (§2)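 A375 cells cultured 96 h with drug, then fixed in 4% paraformaldehyde for 10 min and permeabilized in 0.2% Triton X-100/PBS for 5 min. Immunostained for tubulin and vimentin, nuclei counterstained with DAPI.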

A-375 [3] = assay: Induction of human A375 cell differentiation assessed as formation of vimentin intermediate filament at 20 uM after 96 hrs by immunofluorescence analysis; assay type: functional, cell-based; in short: as §2
A-375 [4] = assay: Antiproliferative activity against human A375 cells at 350 uM after 96 hrs by trypan blue assay; assay type: functional
In short: (§3)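 A375 melanoma cells were grown in DMEM with 10% FCS, 2 mM L-glutamine and penicillin/streptomycin at 37 °C in 5% CO2, and plated at (20–50) × 10^3 cells per 35 mm plate. Once adherent (56 h), compound in DMSO was added (DMSO 0.005% final), with fresh drug medium every 48 h. After 96 h, viable cells were counted twice by Coulter counter, with trypan blue exclusion. Results are % of DMSO control, pooled from three experiments.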

A-375 [5] = assay: Induction of apoptosis in human A375 cells seeded as low density at 20 uM after 96 hrs by propidium iodide staining-based FACS analysis
A-375 [6] = assay: Antiproliferative activity against human A375 cells assessed as cell growth at 350 uM after 96 hrs by trypan blue assay; assay type: functional; conditions: A-375, 96 h, read-out: Activity; in short: as §3
A-375 [7] = assay: Induction of apoptosis in human A375 cells seeded as high density at 20 uM after 96 hrs by propidium iodide staining-based FACS analysis
A-375 [8] = assay: Antiproliferative activity against human A375 cells assessed as cell growth at 15 uM after 96 hrs by trypan blue assay; assay type: functional; conditions: A-375, 96 h, read-out: Activity; in short: as §1
A-375 [9] = assay: Antitumor activity against human A375 cells xenografted in athymic nude Harlan mouse assessed as reduced tumor growth at 20 mg/kg, ip administered daily 5 days pre week measured every other day
A-375 [10] = assay: Antiproliferative activity against human A375 cells assessed as morphological changes at 5 to 10 uM after 96 hrs by phase contrast microscopy; assay type: functional, cell-based
In short: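 A375 cultures in DMEM/10% FCS exposed to 5, 7.5 or 10 μM drug in DMSO; DMSO-only controls. Dendritic-like extensions scored under phase-contrast or bright-field microscopy.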

A-375 [11] = assay: Induction of apoptosis in human A375 cells after 96 hrs by propidium iodide staining-based FACS analysis; assay type: functional, cell-based
In short: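 A375 cells seeded at low (100 000) or high (300 000) density per 25 cm2 flask and cultured 96 h with 20 μM compound. Harvested for biparametric FACS: DNA content by PI uptake (linear) against side scatter (log); at least 10 000 cells per sample. Apoptotic fraction given as mean and SD of three experiments.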

A-375 [12] = assay: Antiproliferative activity against human A375 cells after 96 hrs by trypan blue assay; assay type: functional, cell-based; in short: as §1
A-375 [13] = assay: Induction of apoptosis in human A375 cells assessed as necrotic cells at 25 uM after 96 hrs by propidium iodide staining-based FACS analysis; assay type: functional, cell-based
A-375 [14] = assay: Antiproliferative activity against human A375 cells at 20 uM after 96 hrs by trypan blue assay; assay type: functional
In short: (§4)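 A375 cells plated at (20-50) × 10^3 per 35 mm dish in DMEM/10% FCS. Drug in DMSO added, renewed every 48 h; DMSO alone for controls. After 48 or 96 h, viable cells counted twice per sample by Coulter counter, with trypan blue check. Cells at time t divided by cells seeded, relative to DMSO control as 100%. Mean and SD: four experiments for dose series (5, 10, 20 μM, 96 h), three for time course (5 or 10 μM).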

A-375 [15] = assay: Antiproliferative activity against human A375 cells at 5 to 10 uM by trypan blue assay; assay type: functional, cell-based; conditions: TDE = time-dependent effect; in short: as §4
A-375 [16] = assay: Induction of morphological differentiation in human A375 cells assessed as dentritic-like extension at 5 to 10 uM after 96 hrs by phase contrast microscopy

CCC(c1cc(=O)[nH]c(SC)n1)c1c(F)cccc1F (stereo not drawn)
growth at 25 µM (A-375 [1]): 13%

CCC(c1cc(=O)[nH]c(S)n1)c1c(F)cccc1F (stereo not drawn)
growth at 25 µM (A-375 [1]): 100%

CCC(c1cc(O)nc(SC2CCCC2)n1)c1c(F)cccc1F (stereo not drawn)
growth at 25 µM (A-375 [1]): 22%

CCC(c1cc(O)nc(SC(C)C)n1)c1c(F)cccc1F (stereo not drawn)
growth at 25 µM (A-375 [1]): 19%

CCC(C)Sc1nc(C(CC)c2c(F)cccc2F)cc(=O)[nH]1 (stereo not drawn)
growth at 25 µM (A-375 [1]): 13%

Cc1ccnc2c1NC(=O)c1cccnc1N2C1CC1 [NEVIRAPINE]
Activity (A-375 [2]): Active
Activity (A-375 [3]): Active
Activity (A-375 [4]): 50%
Activity (A-375 [5]): inactive
growth at 350 µM (A-375 [6]): 35%
Activity (A-375 [7]): inactive

CCC(c1nc(SC2CCCC2)[nH]c(=O)c1C)c1c(F)cccc1F (stereo not drawn)
growth at 25 µM (A-375 [1]): 5%

O=C1Nc2ccc(Cl)cc2[C@@](C#CC2CC2)(C(F)(F)F)O1 [EFAVIRENZ]
growth at 15 µM (A-375 [8]): 51%
Activity (A-375 [9]): Active

CCC(c1nc(SC)[nH]c(=O)c1C)c1c(F)cccc1F (stereo not drawn)
growth at 25 µM (A-375 [1]): 40%

CCC(c1nc(S)[nH]c(=O)c1C)c1c(F)cccc1F (stereo not drawn)
growth at 25 µM (A-375 [1]): 76%

CCC(C)Sc1nc(C(CC)c2c(F)cccc2F)c(C)c(=O)[nH]1 (mixture of isomers)
Activity (A-375 [10]): Active
Activity (A-375 [11]): Dose-dependent effect
growth at 25 µM (A-375 [1]): 5%
Activity (A-375 [12]): Dose-dependent effect
Activity (A-375 [13]): Active
Activity (A-375 [9]): Active

CCC(C)Sc1nc([C@@H](CC)c2c(F)cccc2F)c(C)c(=O)[nH]1 (stereo partly drawn)
Activity (A-375 [2]): Active
Activity (A-375 [14]): 70%
Activity (A-375 [3]): Active
Activity (A-375 [15]): tde
Activity (A-375 [5]): inactive
Activity (A-375 [7]): Active
Activity (A-375 [16]): Active

CCC(C)Sc1nc([C@H](CC)c2c(F)cccc2F)c(C)c(=O)[nH]1 (stereo partly drawn)
Activity (A-375 [2]): Active
Activity (A-375 [14]): 70%
Activity (A-375 [3]): Active
Activity (A-375 [15]): tde
Activity (A-375 [5]): inactive
Activity (A-375 [7]): Active
Activity (A-375 [16]): Active
Activity (A-375 [9]): Active

CCC(c1nc(SC(C)C)[nH]c(=O)c1C)c1c(F)cccc1F (stereo not drawn)
growth at 25 µM (A-375 [1]): 12%
